# According to ChEMBL document CHEMBL4513216, “Probing the Open Global Health Chemical Diversity Library for Multistage-Active Starting Points for Next-Generation Antimalarials” (ACS Infect Dis, 2020):
# Assay: Toxicity liver stage against HepG2, at 10uM
# Assay type: cell-based
# Parameters: test concentration 10 uM, cell line HepG2-A16-CD81EGFP
# Conditions: human, HepG2-A16-CD81EGFP cells; read-out: INHIBITION
# How it was run: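 Uninfected HepG2-A16-CD81EGFP cells, 3 × 10^3 per well, 1536-well, plated on prespotted compound at 10 μM final, parasite-free screening media added to match infected plates; puromycin 10 μM positive, DMSO 0.5% negative; run in parallel with 48 h PbLuc assay at 37 °C, 5% CO2; viability by CellTiter-Glo luminescence, normalized to controls.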
row,SMILES,cytotoxicity at 10 µM [%]
1,O=C(NCCN1CCCCC1)C(c1ccccc1)N1CCCC1 (stereo not drawn),-1.46
2,CC(C)n1ccc2cc(C(=O)Nc3nc[nH]n3)ccc21,4.06
3,COCC(C)NC(=O)c1nnn(-c2ccc(OC)cc2)n1 (stereo not drawn),1.87
4,Nc1cccnc1N1CCC(C(F)(F)F)CC1,8.19
5,CCC(CC)NC(=O)c1ccc2c(c1)C(c1nc[nH]n1)CN2S(C)(=O)=O (stereo not drawn),-138
6,COC1COC2(CCN(C(=O)c3cnc(C)cn3)CC2)C1 (stereo not drawn),4.29
7,COCC1c2nnn(CC3CC3)c2CCN1C(=O)C1CCOCC1 (stereo not drawn),-136
8,COCC(=O)N1CCC2(COCc3cnc(-c4ccccc4)nc32)C1 (stereo not drawn),2.65
9,CCCNC(=O)c1nc2c(o1)CN(C(=O)CN(C)C)C2,0.0773
10,O=C(c1cccs1)N1CCN(CC2CC2)c2ncccc2C1,0.835
11,O=C(O)c1nnn(-c2ccc(OC(F)(F)F)cc2)c1-c1ccncc1,-5.85
12,Cc1cc(C(F)(F)F)nn1CC(C)C(=O)Nc1ccccn1 (stereo not drawn),9.84
13,CCn1nc(C)c2c1cnn2CCNS(=O)(=O)c1ccccc1,6.28
14,CCc1nnc(SCc2nonc2C)n1C,-1.04
15,Nc1nccnc1C1CN(Cc2ccc(OCC(=O)O)cc2)CCO1 (stereo not drawn),-2.11
16,CCc1nccn1-c1cncc(C2CCN(C(=O)COC)CC2)n1,-37.3
17,O=C(O)C1(Cc2cccc(-c3ccc(F)cc3)c2)CCOCC1,-24.1
18,O=C(CSc1nnc(N2CCOCC2)s1)NCc1cccs1,1.66
19,O=C(NC1CCCCC1)c1c(F)cccc1F,3.32
20,Cc1nc(CNC(=O)NCC2(C)CCCc3ccccc32)no1 (stereo not drawn),-3.05
21,CSc1cc2c(cc1NC(=O)N(C)Cc1cnn(C)c1)OCCO2,5.25
22,CN1CCN(C2CCN(Cc3noc(C(C)(C)C)n3)CC2)C1=O,17.1
23,CCC1COCCN1C(=O)CNC(=O)c1ccoc1C (stereo not drawn),-7.51

row,SMILES,cytotoxicity at 10 µM [%]
1,COCCCn1ccc(NC2CCSCC2)n1,3.04
2,CN(CC(N)=O)Cc1c(Cl)ccc2cccnc12,4.53
3,Cc1nnc(NCc2ccc(N3CCC(CO)CC3)cc2)c(C#N)c1C,-2.83
4,O=C(CN1CCS(=O)(=O)CC1)NC1CCOc2ccccc21 (stereo not drawn),5.44
5,O=C(CCn1ccc2ccccc21)N1CCC(Nc2cccnc2)CC1,9.08
6,Cn1c(C2CC2)nc2cc(NC(=O)C3CC=CC3)ccc21,2.8
7,Cc1csc(CCCNC(=O)NC2CC(=O)N(C(C)(C)C)C2)n1 (stereo not drawn),-8.88
8,CC(NC(=O)c1cc(-c2cccc(Cl)c2)no1)C(=O)N(C)C (stereo not drawn),-2.16
9,COc1cc(C(=O)N2CCC(Nc3cccnc3)CC2)ccc1C,-134
10,Cc1nc(CNC(=O)NCc2ccc(OCC3CC3)nc2)cs1,5.07
11,COCCN1C(=O)CC(N2CCN(c3ccccc3)CC2)C1=O (stereo not drawn),1.22
12,COc1cccc2[nH]cc(CCNC(=O)N3CCC[C@H]3CO)c12,-12.6
13,Cc1nn(C)c(C)c1CC(=O)N1CCCC1Cn1cccn1 (stereo not drawn),-14.8
14,Cc1nn(C(C)C)c(C)c1S(=O)(=O)Nc1ccc(C(=O)O)c(Cl)c1,-9.5
15,NC(=O)C1CN(c2ccc3c(Cl)ccnc3c2F)CCO1 (stereo not drawn),3.06
16,CC(C)(C)C(=O)NCCCn1cncn1,-9.46
17,N#Cc1ccc(NCCc2n[nH]c(=O)[nH]2)cc1Cl,26.5
18,Cc1cc(=O)n(C)cc1NC(=O)Cc1cccc(Cl)c1,-12.8
19,CCOc1cccnc1C(=O)N1CC=C(c2ccc(O)cc2)CC1,-1.66
20,Cc1noc(C)c1CSCc1nc(N)c2ccccc2n1,5.15
21,COCC(=O)NC(c1ccc(Cl)cc1)C(F)(F)F (stereo not drawn),6.76
22,CS(=O)(=O)CCCN(CCc1cccc(F)c1)C1CC1,-18.3
23,Cc1ccc(CN(C)c2cc(N3CCCC3CO)ncn2)s1 (stereo not drawn),5.6

row,SMILES,cytotoxicity at 10 µM [%]
1,CCCc1nccn1CCn1cnc2ccsc2c1=O,0.0394
2,CNS(=O)(=O)c1csc(C(=O)NCc2sccc2C)c1,4.63
3,O=C(Nc1ccccc1OC(F)(F)F)C1CCS(=O)(=O)C1 (stereo not drawn),10.8
4,CC(C)(C)NS(=O)(=O)c1cc(NC(=O)C2CC2)ccc1F,-10.6
5,COCC1CN(C(=O)Nc2cc(C(F)(F)F)ccc2F)CCO1 (stereo not drawn),4.24
6,COc1cc(F)c(S(=O)(=O)N2CCN(C)Cc3ccccc32)cc1OC,3.84
7,O=C(NCc1ccoc1)NC1CCCN(c2ncccn2)C1 (stereo not drawn),-1.27
8,Cc1nc(C)n(C2CCCN(C(=O)Cc3cccnc3)C2)n1 (stereo not drawn),-2.15
9,CS(=O)(=O)N[C@@H]1CCN(Cc2cccs2)[C@H]1Cc1cccnc1,-78.5
10,Cc1cc(C)n(CC(C)NC(=O)C2(c3ccccc3F)CC2)n1 (stereo not drawn),-0.844
11,O=C(c1cccnc1-c1ccc2c(c1)OCCO2)N1CCCC1,3.82
12,COc1cccc2c1OCC(C(=O)N1CCN(CCS(C)(=O)=O)CC1)C2 (stereo not drawn),1.28
13,Cc1noc(C)c1C(=O)N1CCC2(CC1)c1nc[nH]c1CCN2C,7.9
14,Cc1nc(C2CCCNC2)cc(N(Cc2c(C)nn(C)c2C)C2CC2)n1 (stereo not drawn),-7.23
15,CC(C)Cn1cncc1-c1nc2c([nH]1)CCCNC2=O,15
16,CC1CCN(CC(=O)N(C)CCc2noc(C3CC3)n2)C1=O (stereo not drawn),-133
17,Cc1cc(C)c(C(=O)NC(CN2CCCC2)c2ccccc2)c(=O)[nH]1 (stereo not drawn),-2.57
18,Fc1cc(Cl)cnc1N1CCCC(c2nccn2Cc2ccccn2)C1 (stereo not drawn),-3.54
19,O[C@H]1[C@H](n2cc(-c3cncnc3)nn2)c2ccccc2C12CCNCC2,-1.39
20,Cc1cc(-c2cccc(-c3ccn(CCCO)n3)c2)nc(N(C)C)n1,-5.42
21,O=c1[nH]nc(C2CC2)n1-c1cccc(Cl)c1,-3.11
22,O[C@H]1CN(c2nc(-c3ccccc3)no2)C[C@@H]1N1CCOCC1,-20.8
23,CSc1nccc(N2CCC3(CCCN(CC4CC4)C3)C2)n1 (stereo not drawn),-10.1

row,SMILES,cytotoxicity at 10 µM [%]
1,CN1C(=O)C2(CCN(c3nccc4occc34)CC2)c2ccccc21,1.16
2,CCN(Cc1cnn(C)c1)C[C@H]1CC[C@@H](Cc2ccc(OC)nc2)O1,1.94
3,CCCn1ncnc1C(C)NC(=O)CC1CCN(C(C)C)CC1 (stereo not drawn),-150
4,O=C(NCc1cc(O)ncn1)C1CCOc2ccccc2C1 (stereo not drawn),-6.01
5,CNC(=O)c1ccc(OC2CCN(S(C)(=O)=O)CC2)c(Cl)c1,1.49
6,CC(=O)N1CCC(c2cc(C(F)(F)F)n3ccnc3n2)CC1,1.56
7,CCN(Cc1ccc2c(c1)OCO2)S(=O)(=O)N(C)C,-2.97
8,Cc1cccc(C(=O)N2CCCCC2c2nc(C)cs2)n1 (stereo not drawn),-7.26
9,O=C(NCC1CCCO1)N1CCN(Cc2ccc3c(c2)CCO3)CC1 (stereo not drawn),-5.91
10,O=C(c1nn(-c2ccccc2F)cc1O)N1CCCSCC1,-0.0414
11,CCc1ccc(C(=O)N2CCN(CC(O)CC)CC2)o1 (stereo not drawn),-17.6
12,COc1c(C)cnc(CN2CCOC(Cn3nc(C)cc3C)C2)c1C (stereo not drawn),3.66
13,Cc1nn(C)c(N2CCOCC2)c1CNC1CCN(C2CC2)CC1,-3.96
14,Fc1ccc(-c2cnc(CN3CCOC(Cn4cccn4)C3)o2)cc1 (stereo not drawn),-12.1
15,Cc1nc(C2CCCN(C(=O)c3cc(C(C)(C)C)on3)C2)no1 (stereo not drawn),-11.9
16,CC(=O)Nc1nc(C(=O)NCc2ccc(N3CCOC(C)C3)nc2)cs1 (stereo not drawn),0.109
17,CN(Cc1nnc2n1CCC2)C(=O)CCc1ccc2c(c1)OCO2,-14
18,O=C(NCc1nncn1-c1ccccc1)C1CC1,-13.1
19,CC(C)c1nc(C2CCCN2C(=O)CCn2cncn2)no1 (stereo not drawn),-2.38
20,Cc1ccc(C)c(S(=O)(=O)CCNC2CCc3ncnn3C2)c1 (stereo not drawn),-30.6
21,CC(NCc1nnc2n1CCCC2)C(=O)N1CCc2sccc2C1 (stereo not drawn),-26.2
22,Cc1nc(CN2CCN(C(C)c3nc(C4CC4)no3)CC2)no1 (stereo not drawn),-6.34
23,CC(C)(CNC(=O)NCCc1ccn(-c2ccccc2)n1)C(N)=O,-16.8

row,SMILES,cytotoxicity at 10 µM [%]
1,CN(C)c1cc(CNC(=O)c2cc(Cl)ccn2)ccn1,-15
2,Cc1nc(CN2CCCC(N(C)Cc3nnc(C4CC4)o3)C2)no1 (stereo not drawn),-24.2
3,CCOc1ccccc1CSCCn1nc2ccccn2c1=O,1.88
4,CCc1nc(CN2CCCN(C(=O)C3CCOC3)CC2)cs1 (stereo not drawn),3.09
5,COc1ccc(-c2nc(CNCCn3cccn3)cs2)cc1,-1.17
6,COc1cccc(CN(C)Cc2nc3c(cnn3C)c(=O)[nH]2)c1OC,-4.28
7,Cc1csc(N2CCN(C(=O)CCn3cncn3)CC2)n1,-5.97
8,CN(Cc1cnn(C)c1)C(=O)NCc1nnc2n1CCC2,-4.1
9,CCOCC(O)CN1CCN(C(=O)C2CC2)CC1 (stereo not drawn),-7.2
10,CC(NC(=O)N(C)Cc1ccc(Cl)s1)c1ccccn1 (stereo not drawn),0.313
11,O=C(c1cccn2ccnc12)N1CCCN(c2cccnn2)CC1,1.68
12,Cc1ccc(CN2C[C@H](N3CCOCC3)[C@@H]3OCCC[C@@H]32)o1,-125
13,C[C@H]1CN(C)C[C@@]12COCCN(C(=O)Cc1ccccc1)C2,3.65
14,Fc1cnc(N2CC[C@@H]3O[C@H](COCc4ccccn4)CC[C@@H]32)nc1,2.9
15,O=C1[C@H]2CN(Cc3ccco3)C[C@H]2CN1c1cncnc1,-3.64
16,c1ccc(CO[C@@H]2C[C@H]3CN(c4ncccn4)CCN3C2)cc1,0.472
17,Cc1n[nH]cc1CNCC1(c2ccc3c(c2)OCO3)CCOCC1,7.73
18,COCC(=O)NC[C@]12COC[C@H]1CN(c1ncc(F)cn1)C2,-143
19,CC1CCN(c2nc3cn(-c4ccccc4)c(=O)c-3c[nH]2)CC1,-12.6
20,Cc1nc(C)c(CC(=O)N2C[C@H]3CC[C@@H](C2)N(CC2CC2)C3)s1,-1.59
21,O=c1c2c[nH]c(N3CCOCC3)nc-2cn1-c1ccc2c(c1)OCO2,-13.1
